Measured values: ChEMBL document CHEMBL5344428, “Discovery, Crystallographic Studies, and Mechanistic Investigations of Novel Phenylalanine Derivatives Bearing a Quinazolin-4-one Scaffold as Potent HIV Capsid Modulators” (J Med Chem, 2023)

Legend:
[1] = Selectivity ratio of EC50 for antiviral activity against HIV1 IIIB infected in human MT4 cells to EC50 for antiviral activity against HIV2 ROD infected in human MT4 cells; type: toxicity, cell-based
Method in brief: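 Ratio is EC50 against HIV-1 IIIB divided by EC50 against HIV-2 ROD. Both EC50 values come from MTT-read protection of infected MT-4 cells.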

[2] = Selectivity index, ratio of CC50 for cytotoxicity against human MT4 cells to EC50 for antiviral activity against HIV2 ROD infected in human MT4 cells; type: toxicity, cell-based; details: read-out: Ratio CC50/EC50
Method in brief: (§1)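 SI is CC50 divided by EC50. CC50 comes from MTT viability of uninfected MT-4 cells. EC50 comes from MTT-read protection of MT-4 cells infected with HIV-1 IIIB or HIV-2 ROD. Each value was run in at least triplicate.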

[3] = Selectivity index, ratio of CC50 for cytotoxicity against human MT4 cells to EC50 for antiviral activity against HIV1 IIIB infected in human MT4 cells; type: toxicity, cell-based; details: read-out: Ratio CC50/EC50; method in brief: as §1
[4] = Cytotoxicity against human MT4 cells assessed as reduction in cell viability incubated for 5 days by MTT assay; type: toxicity, cell-based; details: MT4 cells, time 5 day
Method in brief: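 Uninfected MT-4 cells were exposed to compound, and viability was read by the MTT method. […] Each value was run in at least triplicate and averaged from at least three independent experiments.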

[5] = system: Human immunodeficiency virus 1; experiment: Antiviral activity against HIV1 IIIB infected in human MT4 cells assessed as reduction in virus induced cytopathic effect measured after 5 days by MTT assay; type: functional, organism-based; details: Human immunodeficiency virus 1, IIIB, MT4, 120 h
Method in brief: (§2)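 MT-4 cells were infected with HIV-1 IIIB or HIV-2 ROD, and cell viability was read by MTT. […] Each value was run in at least triplicate and averaged from at least three independent experiments.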

[6] = system: Human immunodeficiency virus 2; experiment: Antiviral activity against HIV2 ROD infected in human MT4 cells assessed as reduction in virus induced cytopathic effect measured after 5 days by MTT assay; type: functional, organism-based; details: Human immunodeficiency virus 2, ROD, MT4, 120 h; method in brief: as §2

| SMILES | Ratio EC50 [1] | selectivity ratio [2] | selectivity ratio [3] | CC50 at 120 h [4] | EC50 [5] | EC50 [6] |
| --- | --- | --- | --- | --- | --- | --- |
| COc1ccc(N(C)C(=O)[C@H](Cc2cc(F)cc(F)c2)NC(=O)CN(CC2CCCCC2)C(=O)Cn2nc(C(F)(F)F)cc2C)cc1 | 1.22 | 2 | 2 | 45.7 µM | 30.3 µM | 24.9 µM |
| COc1ccc(N(C)C(=O)[C@H](Cc2ccccc2)NC(=O)Cn2ccc(NC(=O)c3cccc(F)c3)cc2=O)cc1 | 2.87 | 9.36 | 3.26 | 61.6 µM | 18.9 µM | 6.59 µM |
| COc1ccc(-n2c(SCc3ccccn3)nnc2[C@H](Cc2ccccc2)NC(=O)Cc2c(C)[nH]c3ccccc23)cc1 | 0.63 | 6 | 9 | 24.2 µM | 2.61 µM | 4.16 µM |
| COc1ccc(N(C)C(=O)[C@H](Cc2cc(F)cc(F)c2)NC(=O)CN(C(=O)Cc2ccc(B3OC(C)(C)C(C)(C)O3)cc2)C2CC2)cc1 | 0.53 | 9 | 17 | 89 µM | 5.18 µM | 9.71 µM |
| COc1ccc(-n2c([C@H](Cc3ccccc3)NC(=O)CN3CCN(S(=O)(=O)c4ccc([N+](=O)[O-])cc4)CC3)nc3cc(F)ccc3c2=O)cc1 | 3.55 | > 312 | > 88 | > 175 µM | 1.99 µM | 0.56 µM |
| COc1ccc(N(C)C(=O)[C@H](Cc2cc(F)cc(F)c2)NC(=O)CN(Cc2ccc(F)cc2)C(=O)Cc2ccc(B3OC(C)(C)C(C)(C)O3)cc2)cc1 | 0.89 | 5 | 6 | 65.4 µM | 11.7 µM | 13.2 µM |
| COc1ccc(N(C)C(=O)[C@H](Cc2cc(F)cc(F)c2)NC(=O)CN(C(=O)Cc2c(C)[nH]c3ccccc23)C2CC2)cc1 | 0.18 | 6 | 36 | 112 µM | 3.08 µM | 17.3 µM |
| COc1ccc(N(C)C(=O)[C@H](Cc2cc(F)cc(F)c2)NC(=O)CN2CCN(C(=O)Cc3c[nH]c4ccccc34)CC2=O)cc1 | 1.67 | 3.28 | 1.97 | 57.8 µM | 29.4 µM | 17.6 µM |
| COc1ccc(N(C)C(=O)[C@H](Cc2ccccc2)NC(=O)CN2CCN(C(=O)Cc3c(C)[nH]c4ccccc34)CC2=O)cc1 | 1.84 | 13.9 | 7.73 | 108 µM | 14.3 µM | 7.74 µM |
| COc1ccc(N(C)C(=O)[C@H](Cc2cc(F)cc(F)c2)NC(=O)CN(Cc2ccc(F)cc2)C(=O)Cc2c[nH]c3ccc(Br)cc23)cc1 | < 0.16 | < 1 | 6 | 17.8 µM | 2.93 µM | > 17.8 µM |
| COc1ccc(-n2c([C@H](Cc3cc(F)cc(F)c3)NC(=O)CN3CCN(S(=O)(=O)c4ccc(N)cc4)CC3)nc3cc(S(C)(=O)=O)ccc3c2=O)cc1 | 4.53 | > 1040 | > 236 | > 160 µM | 0.68 µM | 0.15 µM |
| COc1ccc(N(C)C(=O)[C@H](Cc2cc(F)cc(F)c2)NC(=O)CN2CCN(C(=O)c3ccc(NC(=O)C4CC4)cc3)CC2=O)cc1 | 0.95 | 5.87 | 6.17 | 88.6 µM | 14.4 µM | 15.1 µM |
| COc1ccc(N(C)C(=O)[C@H](Cc2cc(F)cc(F)c2)NC(=O)CN(Cc2ccc(F)cc2)C(=O)Cc2ccc(B(O)O)cc2)cc1 | 0.64 | 3 | 4 | 18.9 µM | 4.33 µM | 6.8 µM |
